Assay results as given in ChEMBL document CHEMBL5712908, “A genome-wide RNAi screen reveals essential therapeutic targets of breast cancer stem cells” (2019).
Values belong to the molecule of their own block, whether it stands above or below them. The source made the active and inactive calls. The calls are words filed in the database; no cut-off is given here.

Tests used:
[1] = molecular target: Histone acetyltransferase p300 (Homo sapiens) (UniProt Q09472); assay: Inhibition of EP300 in human MDA-MB-436 cells assessed as K-score by measuring ALDHbr cells by LSR2 cytometer; format: cell-based
Summary of the method: (§1)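 Breast cancer lines exposed continuously for 72 h in adherent culture to a range of doses centred on the MTS-derived IC50 (72 h MTS, absorbance 540 nm). ALDHbr fraction measured by ALDEFLUOR flow cytometry (LSR2) with DEAB control. K-score = linear regression coefficient between untreated condition and the log10 dose at which ALDHbr proportion changes by 50% versus control.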

[2] = molecular target: Histone acetyltransferase p300 (Homo sapiens) (UniProt Q09472); assay: Inhibition of EP300 in human SUM149 cells assessed as K-score by measuring ALDHbr cells by LSR2 cytometer; format: cell-based; summary of the method: as §1
[3] = molecular target: Histone acetyltransferase p300 (Homo sapiens) (UniProt Q09472); assay: Inhibition of EP300 in human SUM159 cells assessed as K-score by measuring ALDHbr cells by LSR2 cytometer; format: cell-based; summary of the method: as §1
[4] = molecular target: Histone acetyltransferase p300 (Homo sapiens) (UniProt Q09472); assay: Inhibition of EP300 in human BrCa-MZ-01 cells assessed as K-score by measuring ALDHbr cells by LSR2 cytometer; format: cell-based; summary of the method: as §1
[5] = molecular target: Histone acetyltransferase p300 (Homo sapiens) (UniProt Q09472); assay: Inhibition of EP300 in human S68 cells assessed as K-score by measuring ALDHbr cells by LSR2 cytometer; format: cell-based; summary of the method: as §1
[6] = molecular target: T1, Splicing factor 3B subunit 2 (Homo sapiens) (UniProt Q13435); assay: Inhibition of SF3B2 in human S68 cells assessed as K-score by measuring ALDHbr cells by LSR2 cytometer; format: cell-based
T1 sequence (whole entry): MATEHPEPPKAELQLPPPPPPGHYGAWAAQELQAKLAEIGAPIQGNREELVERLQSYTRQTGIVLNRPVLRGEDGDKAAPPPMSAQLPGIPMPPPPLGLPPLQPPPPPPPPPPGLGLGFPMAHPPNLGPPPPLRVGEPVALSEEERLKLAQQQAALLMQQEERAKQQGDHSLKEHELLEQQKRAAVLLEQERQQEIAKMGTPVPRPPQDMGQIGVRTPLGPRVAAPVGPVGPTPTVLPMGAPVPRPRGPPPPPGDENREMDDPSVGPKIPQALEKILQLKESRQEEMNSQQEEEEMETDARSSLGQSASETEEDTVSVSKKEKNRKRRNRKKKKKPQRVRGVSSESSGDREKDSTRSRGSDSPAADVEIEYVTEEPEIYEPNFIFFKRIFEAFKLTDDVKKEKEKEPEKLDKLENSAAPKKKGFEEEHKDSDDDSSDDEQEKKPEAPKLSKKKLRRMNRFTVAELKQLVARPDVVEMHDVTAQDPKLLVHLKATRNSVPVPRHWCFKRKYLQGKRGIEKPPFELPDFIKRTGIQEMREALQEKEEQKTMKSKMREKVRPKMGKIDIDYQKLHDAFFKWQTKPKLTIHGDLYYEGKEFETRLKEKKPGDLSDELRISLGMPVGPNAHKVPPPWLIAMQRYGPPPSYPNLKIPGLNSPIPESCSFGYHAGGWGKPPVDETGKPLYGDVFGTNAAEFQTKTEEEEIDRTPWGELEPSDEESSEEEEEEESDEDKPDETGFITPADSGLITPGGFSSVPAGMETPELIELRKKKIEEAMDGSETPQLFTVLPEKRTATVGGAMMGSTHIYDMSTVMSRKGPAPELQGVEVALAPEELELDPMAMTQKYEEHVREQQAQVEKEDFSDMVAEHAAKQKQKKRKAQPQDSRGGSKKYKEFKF
Summary of the method: (§2)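 Cell lines exposed for 72 h in adherent culture to a range of concentrations centred on the MTS-derived IC50. ALDHbr proportion measured by ALDEFLUOR flow cytometry (LSR2). K-score is the linear regression coefficient, on log10-transformed doses, between the untreated condition and the dose predicted to give a 50% decrease or increase in ALDHbr proportion versus control.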

[7] = molecular target: T1, Splicing factor 3B subunit 2 (Homo sapiens); assay: Inhibition of SF3B2 in human SUM159 cells assessed as K-score by measuring ALDHbr cells by LSR2 cytometer; format: cell-based; summary of the method: as §2
[8] = molecular target: T1, Splicing factor 3B subunit 2 (Homo sapiens); assay: Inhibition of SF3B2 in human SUM149 cells assessed as K-score by measuring ALDHbr cells by LSR2 cytometer; format: cell-based; summary of the method: as §2
[9] = molecular target: T1, Splicing factor 3B subunit 2 (Homo sapiens); assay: Inhibition of SF3B2 in human MDA-MB-436 cells assessed as K-score by measuring ALDHbr cells by LSR2 cytometer; format: cell-based; summary of the method: as §2
[10] = molecular target: T1, Splicing factor 3B subunit 2 (Homo sapiens); assay: Inhibition of SF3B2 in human BrCa-MZ-01 cells assessed as K-score by measuring ALDHbr cells by LSR2 cytometer; format: cell-based; summary of the method: as §2
[11] = molecular target: T2, Double-stranded RNA-specific editase 1 (Homo sapiens) (UniProt P78563); assay: Inhibition of ADARB1 in human BrCa-MZ-01cells assessed as K-score by measuring ALDHbr cells by LSR2 cytometer; format: cell-based; summary of the method: as §1
T2 sequence (whole entry): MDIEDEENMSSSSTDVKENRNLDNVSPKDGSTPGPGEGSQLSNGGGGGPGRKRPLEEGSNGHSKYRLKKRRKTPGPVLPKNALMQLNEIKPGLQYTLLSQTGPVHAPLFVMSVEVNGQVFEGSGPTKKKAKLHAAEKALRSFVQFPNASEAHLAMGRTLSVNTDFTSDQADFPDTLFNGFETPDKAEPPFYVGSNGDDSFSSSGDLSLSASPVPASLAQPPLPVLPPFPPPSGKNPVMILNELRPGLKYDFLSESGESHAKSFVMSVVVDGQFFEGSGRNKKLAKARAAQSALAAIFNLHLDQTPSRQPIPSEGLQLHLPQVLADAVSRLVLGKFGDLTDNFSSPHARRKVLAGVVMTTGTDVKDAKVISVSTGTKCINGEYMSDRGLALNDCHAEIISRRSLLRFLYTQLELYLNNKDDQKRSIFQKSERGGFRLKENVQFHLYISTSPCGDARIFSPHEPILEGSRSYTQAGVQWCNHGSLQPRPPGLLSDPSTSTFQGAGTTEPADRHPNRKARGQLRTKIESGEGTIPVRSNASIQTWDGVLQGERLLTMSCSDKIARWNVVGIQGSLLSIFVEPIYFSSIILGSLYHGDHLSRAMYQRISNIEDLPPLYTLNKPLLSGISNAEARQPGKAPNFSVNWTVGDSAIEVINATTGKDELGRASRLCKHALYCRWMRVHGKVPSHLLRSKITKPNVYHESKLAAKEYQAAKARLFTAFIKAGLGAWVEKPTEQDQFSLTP

[12] = molecular target: T2, Double-stranded RNA-specific editase 1 (Homo sapiens); assay: Inhibition of ADARB1 in human SUM149 cells assessed as K-score by measuring ALDHbr cells by LSR2 cytometer; format: cell-based; summary of the method: as §1
[13] = molecular target: T2, Double-stranded RNA-specific editase 1 (Homo sapiens); assay: Inhibition of ADARB1 in human MDA-MB-436 cells assessed as K-score by measuring ALDHbr cells by LSR2 cytometer; format: cell-based; summary of the method: as §1
[14] = molecular target: T2, Double-stranded RNA-specific editase 1 (Homo sapiens); assay: Inhibition of ADARB1 in human S68 cells assessed as K-score by measuring ALDHbr cells by LSR2 cytometer; format: cell-based; summary of the method: as §1
[15] = molecular target: T2, Double-stranded RNA-specific editase 1 (Homo sapiens); assay: Inhibition of ADARB1 in human SUM159 cells assessed as K-score by measuring ALDHbr cells by LSR2 cytometer; format: cell-based; summary of the method: as §1
SUM-159-PT [16] = assay: Anticancer activity against human SUM159 cells assessed as decrease in secondary tumor sphere formation incubated for 72 hrs by Extreme limiting dilution analysis; format: functional, cell-based
Summary of the method: (§3)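 Cells drug-treated in adherent culture for 72 h, then plated as single cells in ultra-low attachment 96-well plates in serum-free mammary epithelium basal medium. Plating at 25/10/5/3/2/1 cells per well, 18–36 wells per condition. Wells with ≥1 sphere after 10 days scored positive. Secondary spheres were made by dissociating primary spheres. Frequency by ELDA; n = 4; pairwise chi-square test.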

SUM-159-PT [17] = assay: Anticancer activity against human SUM159 cells assessed as decrease in primary tumor sphere formation incubated for 72 hrs by Extreme limiting dilution analysis; format: functional, cell-based; summary of the method: as §3
[18] = Antitumor activity against human S68 cells assessed as K-score by measuring ALDHbr cells by LSR2 cytometer; format: functional; summary of the method: as §2
MDA-MB-436 = assay: Antitumor activity against human MDA-MB-436 cells assessed as K-score by measuring ALDHbr cells by LSR2 cytometer; format: functional; summary of the method: as §2
[19] = Antitumor activity against human BrCa-MZ-01 cells assessed as K-score by measuring ALDHbr cells by LSR2 cytometer; format: functional; summary of the method: as §2
SUM-159-PT [20] = assay: Antitumor activity against human SUM159 cells assessed as K-score by measuring ALDHbr cells by LSR2 cytometer; format: functional; summary of the method: as §2
SUM149PT = assay: Antitumor activity against human SUM149 cells assessed as K-score by measuring ALDHbr cells by LSR2 cytometer; format: functional; summary of the method: as §2

Chain of Histone acetyltransferase p300 (Homo sapiens) (Q09472 whole entry): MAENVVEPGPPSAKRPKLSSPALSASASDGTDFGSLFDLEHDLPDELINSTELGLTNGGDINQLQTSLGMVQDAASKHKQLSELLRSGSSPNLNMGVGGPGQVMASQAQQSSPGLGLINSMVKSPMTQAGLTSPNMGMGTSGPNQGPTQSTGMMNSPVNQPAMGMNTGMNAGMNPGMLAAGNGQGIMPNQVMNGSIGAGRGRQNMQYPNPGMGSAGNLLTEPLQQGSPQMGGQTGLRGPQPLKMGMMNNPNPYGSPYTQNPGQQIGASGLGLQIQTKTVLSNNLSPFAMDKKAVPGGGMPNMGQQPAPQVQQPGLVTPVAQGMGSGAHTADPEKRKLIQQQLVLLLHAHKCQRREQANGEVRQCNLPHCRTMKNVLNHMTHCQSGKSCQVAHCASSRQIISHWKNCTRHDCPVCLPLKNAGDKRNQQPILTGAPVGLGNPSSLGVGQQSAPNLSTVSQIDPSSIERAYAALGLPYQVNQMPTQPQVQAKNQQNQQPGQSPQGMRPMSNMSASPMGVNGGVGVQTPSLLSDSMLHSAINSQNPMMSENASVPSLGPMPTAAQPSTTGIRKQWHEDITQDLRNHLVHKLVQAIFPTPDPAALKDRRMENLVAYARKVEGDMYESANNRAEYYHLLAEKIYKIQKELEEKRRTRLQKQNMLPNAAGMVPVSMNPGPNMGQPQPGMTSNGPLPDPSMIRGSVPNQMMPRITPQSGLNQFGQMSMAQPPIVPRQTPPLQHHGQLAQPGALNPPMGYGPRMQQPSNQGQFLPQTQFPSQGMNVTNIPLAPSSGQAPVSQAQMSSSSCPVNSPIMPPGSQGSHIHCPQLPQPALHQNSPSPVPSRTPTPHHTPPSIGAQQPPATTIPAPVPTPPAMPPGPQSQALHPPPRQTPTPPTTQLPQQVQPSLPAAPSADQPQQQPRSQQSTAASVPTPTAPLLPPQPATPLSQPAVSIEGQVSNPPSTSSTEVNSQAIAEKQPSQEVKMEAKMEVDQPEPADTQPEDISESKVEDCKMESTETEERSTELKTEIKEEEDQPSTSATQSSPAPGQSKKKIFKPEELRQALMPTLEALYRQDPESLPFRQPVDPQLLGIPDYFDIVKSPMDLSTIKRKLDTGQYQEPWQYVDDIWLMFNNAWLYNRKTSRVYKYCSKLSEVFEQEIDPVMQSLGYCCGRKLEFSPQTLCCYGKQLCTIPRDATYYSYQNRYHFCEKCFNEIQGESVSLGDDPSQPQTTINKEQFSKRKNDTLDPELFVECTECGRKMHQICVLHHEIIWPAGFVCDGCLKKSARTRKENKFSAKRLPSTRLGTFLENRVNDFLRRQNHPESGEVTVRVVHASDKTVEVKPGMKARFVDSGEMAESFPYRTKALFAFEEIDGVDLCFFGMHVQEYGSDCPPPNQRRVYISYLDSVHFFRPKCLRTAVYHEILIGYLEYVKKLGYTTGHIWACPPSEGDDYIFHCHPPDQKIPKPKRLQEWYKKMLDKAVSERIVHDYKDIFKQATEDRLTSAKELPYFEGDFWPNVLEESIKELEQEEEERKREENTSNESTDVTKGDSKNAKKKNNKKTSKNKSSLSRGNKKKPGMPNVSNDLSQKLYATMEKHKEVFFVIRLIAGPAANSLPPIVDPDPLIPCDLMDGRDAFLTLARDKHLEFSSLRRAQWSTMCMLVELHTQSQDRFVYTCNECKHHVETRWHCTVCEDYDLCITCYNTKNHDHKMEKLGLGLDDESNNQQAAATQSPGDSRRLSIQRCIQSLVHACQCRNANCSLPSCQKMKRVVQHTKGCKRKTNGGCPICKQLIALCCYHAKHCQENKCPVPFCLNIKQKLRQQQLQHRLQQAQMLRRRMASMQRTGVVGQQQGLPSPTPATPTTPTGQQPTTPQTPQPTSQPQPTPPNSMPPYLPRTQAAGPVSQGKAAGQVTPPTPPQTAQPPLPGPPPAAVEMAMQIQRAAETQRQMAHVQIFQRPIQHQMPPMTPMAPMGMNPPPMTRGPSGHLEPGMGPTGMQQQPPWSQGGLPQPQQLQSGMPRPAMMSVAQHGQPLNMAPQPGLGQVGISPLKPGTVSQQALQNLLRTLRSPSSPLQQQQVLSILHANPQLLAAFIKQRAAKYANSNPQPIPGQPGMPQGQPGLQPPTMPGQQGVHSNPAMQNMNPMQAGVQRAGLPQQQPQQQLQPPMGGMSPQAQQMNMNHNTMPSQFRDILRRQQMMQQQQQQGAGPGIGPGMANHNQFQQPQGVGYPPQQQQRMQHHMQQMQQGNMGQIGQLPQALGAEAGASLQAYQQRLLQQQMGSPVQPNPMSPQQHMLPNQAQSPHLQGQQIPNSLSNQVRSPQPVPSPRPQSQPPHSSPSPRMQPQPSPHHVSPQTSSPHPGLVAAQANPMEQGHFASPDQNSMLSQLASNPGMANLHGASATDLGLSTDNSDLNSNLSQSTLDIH

SMILES: CO[C@]1(C)C[C@@]2(CO2)[C@H](O)[C@@H](/C=C/C(C)=C/C[C@@H]2O[C@H](C)[C@H](NC(=O)/C=C\[C@H](C)OC(C)=O)C[C@@H]2C)O1
Activity [6]: -0.16
Activity [7]: 0.25
Activity [8]: -0.19
Activity [9]: -0.15
Activity [10]: 0.05

SMILES: CCCc1cc(C)[nH]c(=O)c1CNC(=O)c1cc(-c2ccnc(N3CCN(C)CC3)c2)cc2c1cnn2C(C)C
Activity (SUM-159-PT [16]): inactive
Activity (SUM-159-PT [17]): inactive

SMILES: CCN(CC)CCCC(C)Nc1ccnc2cc(Cl)ccc12 (configuration not stated) [CHLOROQUINE]
Activity [18]: -0.02
Activity (MDA-MB-436): -0.06
Activity [19]: -0.02
Activity (SUM-159-PT [20]): 0.04
Activity (SUM149PT): -0.01

Second part, the molecule after the results:

Activity [1]: 0.14
Activity [2]: 0.1
Activity [3]: 0.02
Activity [4]: 0.01
Activity [5]: 0.22
SMILES: CCC(=O)N1CCOc2c(cc(-c3ccc(OC)c(OC)c3)cc2OC[C@H]2CCCN(C)C2)C1

Activity [11]: -0.01
Activity [12]: 0.12
Activity [13]: -0.02
Activity [14]: -0.01
Activity [15]: -0.11
SMILES: Nc1ncnc2c1nnn2[C@@H]1O[C@H](CO)[C@@H](O)[C@H]1O

Activity [1]: -0.04
Activity [2]: 0.1
Activity [3]: -0.02
Activity [4]: -0.01
Activity [5]: 0.08
SMILES: COc1ccc(CCc2nc3cc(-c4c(C)noc4C)ccc3n2C[C@H](C)N2CCOCC2)cc1Cl
